The values below come from paper PMC12059366 (Biomolecules & Therapeutics, 2025).

One data set relates to complementary DNAs. Nature of the data set: Melting temperature. The class given is binding. Particulars: 2 μM PNA-DNA duplex, 10 mM sodium phosphate pH 7.0, 0.1 M NaCl; absorbance at 260 nm, 25°C to 90°C at 1.0°C per minute.
In a further data set the test system is IDO1 pre-mRNA. Kind of data set: IDO1 gene expression by q-RT-PCR in human keratinocytes. In kind it is cell-based. The following applies: non-cytotoxic concentrations (Fig. 2B, 2C), n=3.
The subject of a further data set is IL-8. Kind of data set: IL-8 level by ELISA in supernatants of IFNγ-treated human keratinocytes. The class given is cell-based. Particulars: concentration-dependent, n=3. Background: In an ELISA, binding on a coated surface is turned into a signal by an enzyme label.
Another data set deals with IL-6. Nature of the data set: IL-6 level by ELISA in supernatants of IFNγ-treated human keratinocytes. In kind it is cell-based. Particulars: concentration-dependent, n=3.
The next data set deals with IDO1. Nature of the data set: IDO1 gene expression by q-RT-PCR in IFNγ-treated human keratinocytes. In kind it is cell-based. Particulars: compound 24 h before IFNγ, n=3. The method in brief:
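Primary neonatal foreskin human keratinocytes in supplemented KBM Gold medium were pretreated with test PNA for 24 h, then given recombinant human IFNγ in KBM Gold basal medium. The control was scrambled PNA at 0.1 μM. RNA was extracted with TRIzol and RNeasy, then reverse-transcribed. IDO1 was measured by TaqMan q-RT-PCR against RPL13A using the Pfaffl method. Results are mean ± SD, n=3, t-test.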

The subject of another data set is PGE2. Nature of the data set: PGE2 level by ELISA in supernatants of IFNγ-treated human keratinocytes. In kind it is cell-based. Particulars: concentration-dependent, n=3.

In the case of CG*^2TA*C*TTTGA*TTG*^2 [Compound 4], in the data set on complementary DNAs, the “Tm (binding affinity to complementary DNA)” value worked out at 72.07 °C.
On to “Compound 2: modified PNA oligomer with cationic lipid-bearing nucleobases targeting IDO1 pre-mRNA (CTCCAAACCTTACG; PNA; cationic lipid-bearing nucleobases)”, for which, in the data set with IDO1 pre-mRNA, the “IDO1 gene expression, concentration-dependent analysis” value is “significant inhibitory effect”. Moreover, the “IL-8 level in cell culture supernatant” value in the data set on IL-8 is given as “effectively reduced”. Also, in the data set with IL-6, the “IL-6 level in cell culture supernatant” value was “effectively reduced”. Further, the IDO1 expression entry in the data set with IDO1 was “significantly inhibits IDO1 expression”. For the same substance, the “PGE2 level in cell culture supernatant” value in the data set on PGE2 is “effectively reduced”. Besides, the “Tm (binding affinity to complementary DNA)” value in the data set on complementary DNAs was 82.07 °C.
